Data reported in ChEMBL document CHEMBL1649306, “Arylimidamide DB766, a potential chemotherapeutic candidate for Chagas' disease treatment” (Antimicrob Agents Chemother, 2010).
The source made the active and inactive calls. The rule behind the calls is not given here.

Columns and labels:
Trypanosoma cruzi [1] = assay: Antitrypanosomal activity against bloodstream forms of Trypanosoma cruzi YuYu after 24 hrs by light microscopy in presence of 50% mouse blood; type: functional, organism-based
Summary of the method: (§1)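 Bloodstream trypomastigotes kept at 4°C for 24 h in freshly isolated 50% mouse blood with serial dilutions (up to 32 μM). Motile live parasites counted in a Neubauer chamber by light microscopy; IC50 calculated as concentration reducing parasite number by 50%.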

Trypanosoma cruzi [2] = assay: Antitrypanosomal activity against Trypanosoma cruzi Columbian bloodstream forms infected in C3H mouse assessed as decrease in parasite load in 25 mg/kg/day, po administered 5 days postinfection for 10 consecutive days measured after 120 days; type: functional, organism-based
Trypanosoma cruzi [3] = assay: Antitrypanosomal activity against Trypanosoma cruzi Columbian bloodstream forms infected in C3H mouse assessed as decrease in parasite load in 50 mg/kg/day, po administered 5 days postinfection for 10 consecutive days measured after 120 days; type: functional, organism-based
Trypanosoma cruzi [4] = assay: Antitrypanosomal activity against Trypanosoma cruzi 762 epimastigotes after 24 hrs by light microscopy; type: functional, organism-based; details: Trypanosoma cruzi, 762, 24 h
Summary of the method: (§2)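 Epimastigotes from 5-day exponential cultures, 5 × 10^6 parasites/ml in LIT medium, incubated at 28°C up to 96 h with DB766 0 to 32 μM or Bz 0 to 250 μM. Counted daily in a Neubauer chamber. IC50 averaged from at least three determinations in duplicate.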

Trypanosoma cruzi [5] = assay: Antitrypanosomal activity against Trypanosoma cruzi Y bloodstream forms infected in Swiss-Webster mouse assessed as reduction in parasite-induced weight loss in mouse at 50 mg/kg/day, ip administered 5 days postinfection for 10 consecutive days measured on day 120; type: functional, organism-based
Summary of the method: (§3)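 Body weight of infected, treated mice followed from 0 to 120 dpi.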

Trypanosoma cruzi [6] = assay: Antitrypanosomal activity against Trypanosoma cruzi Columbian bloodstream forms infected in C3H mouse assessed as reduction in parasite-induced weight loss at 25 mg/kg/day, ip administered 5 days postinfection for 10 consecutive days measured after 120 days; type: functional, organism-based; summary of the method: as §3
Trypanosoma cruzi [7] = assay: Antitrypanosomal activity against Trypanosoma cruzi Y bloodstream forms infected in Swiss-Webster mouse assessed as decrease in parasite load at 25 mg/kg/day, ip administered 8 days postinfection measured on day 2; type: functional; design: scale not given: the % may be the effect or the level left; details: route intraperitoneal
Summary of the method: (§4)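 Male Swiss mice infected i.p. with 10^4 Y strain bloodstream forms. Given 0.2 ml i.p. at 5 and 8 dpi, or daily for 10 days from 5 dpi; reference drug given by gavage. Parasitemia measured by the Pizzi-Brener method, cumulative mortality checked daily to 120 dpi, n ≥ 6 per group.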

Mus musculus = assay: Cardiotoxicity in […] mouse assessed as effect on heart rate level at 100 mg/kg/day, ip; type: toxicity, organism-based; design: route intraperitoneal; details: in vivo
Summary of the method: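 Colombian strain, 5 × 10³ bloodstream forms i.p. into male C3H/He mice; 100 mg/kg/day given i.p. or by gavage (0.1 ml) daily for 10 doses from parasitemia onset. Mice sedated with diazepam (20 mg/kg i.p.), supine; eight-lead ECG from subcutaneous limb needle electrodes plus precordial lead II. Signal-averaged ECG; heart rate as beats per minute.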

Trypanosoma cruzi [8] = assay: Antitrypanosomal activity against Trypanosoma cruzi Y infected in Swiss-Webster mouse assessed as decrease in parasite-induced weight loss at 100 mg/kg/day, po administered 5 days post-infection for 10 consecutive days measured on day 120; type: functional, organism-based; summary of the method: as §3
Trypanosoma cruzi [9] = assay: Antitrypanosomal activity against Trypanosoma cruzi MS1523 epimastigotes after 24 hrs by light microscopy; type: functional, organism-based; details: MS1523, 24 h; summary of the method: as §2
Trypanosoma cruzi [10] = assay: Antitrypanosomal activity against Trypanosoma cruzi Y bloodstream forms infected in Swiss-Webster mouse assessed as reduction in parasite-induced weight loss in mouse at 100 mg/kg/day, po administered 5 days postinfection for 10 consecutive days measured on day 120; type: functional, organism-based; summary of the method: as §3
Trypanosoma cruzi [11] = assay: Antitrypanosomal activity against Trypanosoma cruzi Columbian bloodstream forms infected in C3H mouse assessed as decrease in parasite load at 100 mg/kg/day, ip administered 5 days postinfection for 10 consecutive days measured after 31 days; type: functional; design: scale not given: the % may be the effect or the level left; details: route intraperitoneal
Summary of the method: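 C3H/He mice infected i.p. with 10^3 or 5 × 10^3 Colombian strain bloodstream forms. Treated daily for 10 days with 0.1 ml i.p. or by gavage, reference drug given by gavage. Parasitemia measured by the Pizzi-Brener method; n ≥ 6 parasitemic mice per group.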

Trypanosoma cruzi [12] = assay: Antitrypanosomal activity against Trypanosoma cruzi Y bloodstream forms infected in Swiss-Webster mouse assessed as decrease in parasite load at 50 mg/kg/day, ip administered 8 days postinfection measured on day 2; type: functional; design: scale not given: the % may be the effect or the level left; details: route intraperitoneal
Summary of the method: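 Two-day regimen in male Swiss mice infected i.p. with 10^4 Y-strain bloodstream forms: i.p. doses (0.2 ml) at 5 and 8 dpi. Circulating parasites quantified at the 8 dpi peak by Pizzi-Brener method; reduction versus infected untreated mice; n ≥ 6 per group.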

Trypanosoma cruzi [13] = assay: Antitrypanosomal activity against bloodstream forms of Trypanosoma cruzi Y infected in Swiss mouse cardiomyocytes assessed as intracellular parasitemia at 10.6 uM after 72 hrs by Pizzi-Brener method; type: functional, organism-based
Trypanosoma cruzi [14] = assay: Antitrypanosomal activity against Trypanosoma cruzi Columbian bloodstream forms infected in C3H mouse assessed as decrease in cardiac parasite load at 100 mg/kg/day, ip administered 5 days postinfection for 10 consecutive days measured after 43 days; type: functional; design: scale not given: the % may be the effect or the level left; details: route intraperitoneal
Summary of the method: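 Male C3H/He mice infected i.p. with 5 × 10^3 Colombian strain bloodstream forms, given 100 mg/kg/day i.p. daily for 10 days. At 43 dpi, H&E-stained 3 μm heart sections scored for amastigote nests and infiltrates (>10 mononuclear cells) over at least 100 fields. Three sections each from at least three mice.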

Trypanosoma cruzi [15] = assay: Antitrypanosomal activity against bloodstream forms of Trypanosoma cruzi CL after 24 hrs by light microscopy in presence of 50% mouse blood; type: functional, organism-based; summary of the method: as §1
Trypanosoma cruzi [16] = assay: Antitrypanosomal activity against Trypanosoma cruzi Y bloodstream forms infected in Swiss-Webster mouse assessed as survival rate of mouse at 100 mg/kg/day, ip administered 8 days postinfection measured on day 120; type: functional; details: route intraperitoneal
Summary of the method: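 Every-other-day i.p. dosing (5 doses, each 48 h apart) of 100 mg/kg/day in male Swiss mice inoculated with 10^4 Y-strain bloodstream trypomastigotes, n ≥ 6 parasitemia-positive animals. Mortality recorded daily up to 120 dpi as cumulative percentage.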

Trypanosoma cruzi [17] = assay: Antitrypanosomal activity against Trypanosoma cruzi Y bloodstream forms infected in Swiss-Webster mouse assessed as decrease in parasitemia at 100 mg/kg/day, ip administered 8 days postinfection measured on day 120; type: functional; details: route intraperitoneal; summary of the method: as §4
Trypanosoma cruzi [18] = assay: Antitrypanosomal activity against Trypanosoma cruzi Columbian bloodstream forms infected in C3H mouse assessed as decrease in parasite load at 50 mg/kg/day, ip p administered 5 days postinfection for 10 consecutive days measured after 120 days; type: functional, organism-based
Trypanosoma cruzi [19] = assay: Antitrypanosomal activity against bloodstream forms of Trypanosoma cruzi Y after 2 hrs by light microscopy in presence of 96% mouse blood; type: functional, organism-based
Summary of the method: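 Bloodstream trypomastigotes held at 4°C in freshly isolated mouse blood (96%) with serial dilutions up to 32 μM. Live motile parasites counted by light microscopy in a Neubauer chamber, giving an IC50 for each exposure time.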

Trypanosoma cruzi [20] = assay: Antitrypanosomal activity against Trypanosoma cruzi Y bloodstream forms infected in Swiss-Webster mouse assessed as survival of mouse at 50 mg/kg/day, ip administered 8 days postinfection measured on day 120; type: functional, organism-based; summary of the method: as §4
[21] = Cardiotoxicity against Swiss-Webster mouse cardiomyocytes assessed as creatine kinase cardiac isotype level by MTT assay; type: toxicity, Heart, Cardiomyocyte; details: read-out: LC50 (the source's name)
Summary of the method: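 Embryonic cardiomyocytes from Swiss mice, uninfected, exposed to 0 to 96 μM in DMEM at 37°C. Viability followed by CK-MB released into culture supernatant, alongside light-microscopy checks of morphology and spontaneous contraction; assays at least three times in duplicate.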

CC(C)Oc1cc(NC(=N)c2ccccn2)ccc1-c1ccc(-c2ccc(NC(=N)c3ccccn3)cc2OC(C)C)o1
IC50 (Trypanosoma cruzi [1]): 820 nM
Activity (Trypanosoma cruzi [2]): inactive
Activity (Trypanosoma cruzi [3]): inactive
IC50 (Trypanosoma cruzi [4]): 60 nM
IC90 (Trypanosoma cruzi [4]): 180 nM
Activity (Trypanosoma cruzi [5]): inactive
Activity (Trypanosoma cruzi [6]): inactive
Activity (Trypanosoma cruzi [7]): 78%
Activity (Mus musculus): Toxic
Activity (Trypanosoma cruzi [8]): inactive
IC50 (Trypanosoma cruzi [9]): 170 nM
IC90 (Trypanosoma cruzi [9]): 410 nM
Activity (Trypanosoma cruzi [10]): Active
Activity (Trypanosoma cruzi [11]): 100%
Activity (Trypanosoma cruzi [12]): 88%
IC50 (Trypanosoma cruzi [13]): 25 nM
Activity (Trypanosoma cruzi [14]): 95%
IC50 (Trypanosoma cruzi [15]): 710 nM
Activity (Trypanosoma cruzi [16]): 60%
inhibition in vivo at 100 mg/kg/day (Trypanosoma cruzi [17]): > 99%
Activity (Trypanosoma cruzi [18]): Active
IC50 (Trypanosoma cruzi [19]): 560 nM
Activity (Trypanosoma cruzi [20]): Active
CC50 [21]: > 10600 nM
